According to ChEMBL document CHEMBL3244187, “Structure--activity relationships in cephalosporins prepared from penicillins. 2. Analogues of cephalexin substituted in the 3-methyl group” (J Med Chem, 1977):
Converted amounts (≈) assume the structure as drawn. The source made the active and inactive calls. The rule behind the calls is not given here.

Assays:
Staphylococcus aureus [1] = test: Antibacterial activity against beta-lactamase producing benzylpenicillin-resistant Staphylococcus aureus Russell after 18 hrs by serial dilution method; format: functional
Method in brief: (§1)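 MICs by serial dilution on nutrient agar. Inoculum 0.001 mL of undiluted overnight broth culture. Plates incubated 18 h at 37 °C before reading. The S. aureus Russell strain produces β-lactamase and resists benzylpenicillin.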

Escherichia coli = test: Antibacterial activity against Escherichia coli after 18 hrs by serial dilution method; format: functional
Method in brief: (§2)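 MICs by serial dilution on nutrient agar. Inoculum 0.001 mL of undiluted overnight broth culture. Plates incubated at 37 °C for 18 h before reading.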

Salmonella typhi = test: Antibacterial activity against Salmonella typhi after 18 hrs by serial dilution method; format: functional, Salmonella enterica subsp. enterica serovar Typhi; settings: Salmonella enterica; method in brief: as §1
Shigella sonnei = test: Antibacterial activity against Shigella sonnei after 18 hrs by serial dilution method; format: functional; method in brief: as §2
Klebsiella aerogenes = test: Antibacterial activity against Klebsiella aerogenes after 18 hrs by serial dilution method; format: functional; method in brief: as §2
Proteus mirabilis = test: Antibacterial activity against Proteus mirabilis after 18 hrs by serial dilution method; format: functional; method in brief: as §2
Staphylococcus aureus [2] = test: Antibacterial activity against Staphylococcus aureus Oxford after 18 hrs by serial dilution method; format: functional; method in brief: as §2
[3] = Drug level in mouse blood at 50 mg/kg, po after 10 mins by microbiological assay; format: ADME, organism-based; parameters: dose 50 mg/kg, route oral; settings: read-out: Drug uptake
Method in brief: (§3)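 Mice given a single 50 mg/kg dose by the route in the line. Groups of five killed at each time point and blood taken from the cut axilla, heparinized and stored at 4 °C. Blood assayed the same day by large-plate microbiological assay with Sarcina lutea NCTC 8340, overnight at 30 °C. Standards made in mouse blood, with pH 7.2 phosphate-buffered saline as diluent.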

[4] = Drug level in mouse blood at 50 mg/kg, po after 20 mins by microbiological assay; format: ADME, organism-based; parameters: dose 50 mg/kg, route oral; settings: read-out: Drug uptake; method in brief: as §3
[5] = Drug level in mouse blood at 50 mg/kg, po after 30 mins by microbiological assay; format: ADME, organism-based; parameters: dose 50 mg/kg, route oral; settings: read-out: Drug uptake; method in brief: as §3
[6] = Drug level in mouse blood at 50 mg/kg, po after 1 hr by microbiological assay; format: ADME, organism-based; parameters: dose 50 mg/kg, route oral; settings: read-out: Drug uptake; method in brief: as §3
[7] = Drug level in mouse blood at 50 mg/kg, po after 2 hrs by microbiological assay; format: ADME, organism-based; parameters: dose 50 mg/kg, route oral; settings: read-out: Drug uptake; method in brief: as §3
[8] = Drug level in mouse blood at 50 mg/kg, po after 4 hrs by microbiological assay; format: ADME, organism-based; parameters: dose 50 mg/kg, route oral; settings: read-out: Drug uptake; method in brief: as §3
Pseudomonas aeruginosa = test: Antibacterial activity against cephalosporin-resistant Pseudomonas aeruginosa after 18 hrs by serial dilution method; format: functional, organism-based; method in brief: as §1
Morganella morganii = test: Antibacterial activity against cephalosporin-resistant Proteus morganii after 18 hrs by serial dilution method; format: functional, organism-based; method in brief: as §1
Enterobacter cloacae = test: Antibacterial activity against cephalosporin-resistant Enterobacter cloacae after 18 hrs by serial dilution method; format: functional, organism-based; method in brief: as §1

Row | SMILES | MIC (Staphylococcus aureus [1]) | MIC (Escherichia coli) | MIC (Salmonella typhi) | MIC (Shigella sonnei) | MIC (Klebsiella aerogenes) | MIC (Proteus mirabilis) | MIC (Staphylococcus aureus [2]) | concentration at 10 min [3] | concentration at 20 min [4] | concentration at 0.5 h [5] | concentration at 1 h [6] | concentration at 2 h [7] | concentration at 4 h [8] | Activity (Pseudomonas aeruginosa) | Activity (Morganella morganii) | Activity (Enterobacter cloacae)
1 | Cn1cccc1CC1=C(C(=O)O)N2C(=O)[C@@H](NC(=O)[C@H](N)c3ccccc3)[C@H]2SC1 | 50 µg/mL (≈ 117 µM) | 500 µg/mL (≈ 1170 µM) | 50 µg/mL (≈ 117 µM) | 500 µg/mL (≈ 1170 µM) | 500 µg/mL (≈ 1170 µM) | 500 µg/mL (≈ 1170 µM) | 1.25 µg/mL (≈ 2.93 µM) | – | – | – | – | – | – | – | – | –
2 | N[C@@H](C(=O)N[C@@H]1C(=O)N2C(C(=O)O)=C(Cc3ccccc3C(F)(F)F)CS[C@H]12)c1ccccc1 | 5 µg/mL (≈ 10.2 µM) | > 100 µg/mL | > 100 µg/mL | > 100 µg/mL | > 100 µg/mL | > 100 µg/mL | 0.5 µg/mL (≈ 1.02 µM) | – | – | – | – | – | – | – | – | –
3 | N[C@@H](C(=O)N[C@@H]1C(=O)N2C(C(=O)O)=C(Cc3ccccn3)CS[C@H]12)c1ccccc1 | 12.5 µg/mL (≈ 29.4 µM) | 50 µg/mL (≈ 118 µM) | 12.5 µg/mL (≈ 29.4 µM) | 25 µg/mL (≈ 58.9 µM) | > 500 µg/mL | 50 µg/mL (≈ 118 µM) | 1.25 µg/mL (≈ 2.94 µM) | – | – | – | – | – | – | – | – | –
4 | N[C@@H](C(=O)N[C@@H]1C(=O)N2C(C(=O)O)=C(Cc3ccccc3)CS[C@H]12)c1ccccc1 | 2.5 µg/mL (≈ 5.9 µM) | 25 µg/mL (≈ 59 µM) | 25 µg/mL (≈ 59 µM) | 25 µg/mL (≈ 59 µM) | 25 µg/mL (≈ 59 µM) | 50 µg/mL (≈ 118 µM) | 0.1 µg/mL (≈ 0.236 µM) | 110 ng/mL | 180 ng/mL | 210 ng/mL | 190 ng/mL | 340 ng/mL | 150 ng/mL | – | – | –
5 | N[C@@H](C(=O)N[C@@H]1C(=O)N2C(C(=O)O)=C(Cc3cccnc3)CS[C@H]12)c1ccccc1 | 2.5 µg/mL (≈ 5.89 µM) | 2.5 µg/mL (≈ 5.89 µM) | 1.25 µg/mL (≈ 2.94 µM) | 2.5 µg/mL (≈ 5.89 µM) | 2.5 µg/mL (≈ 5.89 µM) | 5 µg/mL (≈ 11.8 µM) | 0.25 µg/mL (≈ 0.589 µM) | 2850 ng/mL | 1440 ng/mL | 1250 ng/mL | 620 ng/mL | 650 ng/mL | 100 ng/mL | inactive | inactive | inactive
6 | COC(=O)CC1=C(C(=O)O)N2C(=O)[C@@H](NC(=O)[C@H](N)c3ccccc3)[C@H]2SC1 | 16 µg/mL (≈ 39.5 µM) | 31 µg/mL (≈ 76.5 µM) | 8 µg/mL (≈ 19.7 µM) | 16 µg/mL (≈ 39.5 µM) | 63 µg/mL (≈ 155 µM) | 63 µg/mL (≈ 155 µM) | 0.5 µg/mL (≈ 1.23 µM) | – | – | – | – | – | – | – | – | –
7 | Cc1ccncc1CC1=C(C(=O)O)N2C(=O)[C@@H](NC(=O)[C@H](N)c3ccccc3)[C@H]2SC1 | 12.5 µg/mL (≈ 28.5 µM) | 12.5 µg/mL (≈ 28.5 µM) | 5 µg/mL (≈ 11.4 µM) | 12.5 µg/mL (≈ 28.5 µM) | 12.5 µg/mL (≈ 28.5 µM) | 25 µg/mL (≈ 57 µM) | 0.12 µg/mL (≈ 0.274 µM) | – | – | – | – | – | – | – | – | –
8 | CN(C)S(=O)(=O)c1ccc(CC2=C(C(=O)O)N3C(=O)[C@@H](NC(=O)[C@H](N)c4ccccc4)[C@H]3SC2)cc1 | 500 µg/mL (≈ 942 µM) | 25 µg/mL (≈ 47.1 µM) | 25 µg/mL (≈ 47.1 µM) | 25 µg/mL (≈ 47.1 µM) | 50 µg/mL (≈ 94.2 µM) | 125 µg/mL (≈ 236 µM) | 0.5 µg/mL (≈ 0.942 µM) | – | – | – | – | – | – | – | – | –
